According to ChEMBL document CHEMBL1125554, “Studies on pyridonecarboxylic acids. 1. Synthesis and antibacterial evaluation of 7-substituted-6-halo-4-oxo-4H-[1,3]thiazeto[3,2-a]quinoline-3-carboxylic acids” (J Med Chem, 1992):
Values after ≈ are worked out from the molar mass of the structure shown.

Tests used:
[1] = test system: Escherichia coli; assay: In vitro antibacterial activity against Escherichia coli NIH JC-2; assay type: functional
Outline: (§1)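 MIC (μg/mL) by 2-fold agar dilution on Sensitivity Test agar, following the Japan Society of Chemotherapy MIC Committee method. Inocula were about 10⁶ cfu/mL. Growth was read after 20 h incubation at 37 °C.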

[2] = test system: Serratia marcescens; assay: In vitro antibacterial activity against Serratia marcescens IFO 3736; assay type: functional; outline: as §1
[3] = test system: Micrococcus luteus; assay: In vitro antibacterial activity against Micrococcus luteus ATCC 9341; assay type: functional; outline: as §1
[4] = test system: Pseudomonas aeruginosa; assay: In vitro antibacterial activity against Pseudomonas aeruginosa E-2; assay type: functional; outline: as §1
[5] = test system: Klebsiella pneumoniae; assay: In vitro antibacterial activity against Klebsiella pneumoniae K-1966; assay type: functional; outline: as §1
[6] = test system: Staphylococcus aureus; assay: In vitro antibacterial activity against Staphylococcus aureus 209P JC-1; assay type: functional; outline: as §1
[7] = test system: Shigella flexneri; assay: In vitro antibacterial activity against Shigella flexneri 2a EW-10; assay type: functional; outline: as §1
[8] = organism: Mus musculus; assay: Compound was evaluated for oral efficacy on systemic infections in mice by Escherichia coli KC-14; assay type: functional
Outline: (§2)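 Male ddY mice (20 ± 2 g), seven per dose group. Challenge was intraperitoneal, 0.5 mL of bacteria suspended in 5% gastric mucin: E. coli KC-14 at 4.3 × 10⁴ cfu/mL or P. aeruginosa E-2 at 2.88 × 10⁵ cfu/mL. Drug was suspended in 0.5% HPC-SL and given orally 2 h (E. coli) or 1 h (P. aeruginosa) after challenge. ED50 was calculated by Probit from 7-day survival.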

[9] = organism: Mus musculus; assay: Compound was evaluated for oral Pseudomonas aeruginosa E-2; assay type: functional; outline: as §2
[10] = Lethal dose on systemic infections in mice after oral administration; assay type: toxicity, organism-based; conditions: mouse, in vivo
Outline: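 Acute oral toxicity: the suspension was given orally in 0.5% HPC-SL to Slc:SD rats, although the section heading says mice. Males weighed 141-168 g and females 113-127 g, five per group. LD50 was determined by the method of Weil 7 days after dosing.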

[11] = Escherichia coli, read-out: MIC
[12] = Serratia marcescens, IFO 3736, read-out: MIC
[13] = Micrococcus luteus, ATCC 9341, read-out: MIC
[14] = Pseudomonas aeruginosa, read-out: MIC
[15] = Klebsiella pneumoniae, read-out: MIC
[16] = Staphylococcus aureus, read-out: MIC
[17] = Shigella flexneri, read-out: MIC

MIC [1, 11] | MIC [2, 12] | MIC [3, 13] | MIC [4, 14] | MIC [5, 15] | MIC [6, 16] | MIC [7, 17] | SMILES | ED50 [8] | ED50 [9] | MIC [1] | MIC [2] | MIC [3] | MIC [4] | MIC [5] | MIC [6] | MIC [7] | LD50 [10]
0.2 µg/mL (≈ 0.47 µM) | 0.39 µg/mL (≈ 0.917 µM) | 6.25 µg/mL (≈ 14.7 µM) | 1.56 µg/mL (≈ 3.67 µM) | 0.2 µg/mL (≈ 0.47 µM) | 0.39 µg/mL (≈ 0.917 µM) | 0.2 µg/mL (≈ 0.47 µM) | CN1CCN(c2cc3c(cc2F)c(=O)c(C(=O)O)c2n3C(c3ccccc3)S2)CC1 (stereo unspecified) |  |  |  |  |  |  |  |  |  | 
> 100 µg/mL | > 100 µg/mL | 12.5 µg/mL (≈ 29.4 µM) | > 100 µg/mL | > 100 µg/mL | 3.13 µg/mL (≈ 7.36 µM) | > 100 µg/mL | CC1Sc2c(C(=O)O)c(=O)c3cc(F)c(N4CCN(c5ccccc5)CC4)cc3n21 (stereo unspecified) |  |  |  |  |  |  |  |  |  | 
0.05 µg/mL (≈ 0.132 µM) | 0.1 µg/mL (≈ 0.265 µM) | 1.56 µg/mL (≈ 4.13 µM) | 0.78 µg/mL (≈ 2.07 µM) | 0.05 µg/mL (≈ 0.132 µM) | 0.1 µg/mL (≈ 0.265 µM) | 0.025 µg/mL (≈ 0.0662 µM) | CCN1CCN(c2cc3c(cc2F)c(=O)c(C(=O)O)c2n3C(C)S2)CC1 (stereo unspecified) |  |  |  |  |  |  |  |  |  | 
0.78 µg/mL (≈ 1.99 µM) | 1.56 µg/mL (≈ 3.99 µM) | 3.13 µg/mL (≈ 8 µM) | 6.25 µg/mL (≈ 16 µM) | 0.39 µg/mL (≈ 0.996 µM) | 0.2 µg/mL (≈ 0.511 µM) | 0.39 µg/mL (≈ 0.996 µM) | CC(=O)N1CCN(c2cc3c(cc2F)c(=O)c(C(=O)O)c2n3C(C)S2)CC1 (stereo unspecified) |  |  |  |  |  |  |  |  |  | 
0.2 µg/mL (≈ 0.44 µM) | 1.56 µg/mL (≈ 3.43 µM) | 0.39 µg/mL (≈ 0.858 µM) | 3.13 µg/mL (≈ 6.89 µM) | 0.2 µg/mL (≈ 0.44 µM) | 0.05 µg/mL (≈ 0.11 µM) | 0.1 µg/mL (≈ 0.22 µM) | CC1Sc2c(C(=O)O)c(=O)c3cc(F)c(N4CCN(Cc5ccc(N)cc5)CC4)cc3n21 (stereo unspecified) |  |  |  |  |  |  |  |  |  | 
0.0125 µg/mL (≈ 0.0358 µM) | 0.05 µg/mL (≈ 0.143 µM) | 12.5 µg/mL (≈ 35.8 µM) | 0.39 µg/mL (≈ 1.12 µM) | 0.025 µg/mL (≈ 0.0716 µM) | 0.05 µg/mL (≈ 0.143 µM) | 0.006 µg/mL (≈ 0.0172 µM) | CN1CCN(c2cc3c(cc2F)c(=O)c(C(=O)O)c2n3CS2)CC1 | 1.77 mg/kg | 16.4 mg/kg |  |  |  |  |  |  |  | 
0.39 µg/mL (≈ 1.07 µM) | 3.13 µg/mL (≈ 8.61 µM) | 3.13 µg/mL (≈ 8.61 µM) | 6.25 µg/mL (≈ 17.2 µM) | 0.2 µg/mL (≈ 0.55 µM) | 0.39 µg/mL (≈ 1.07 µM) | 0.1 µg/mL (≈ 0.275 µM) | CC1Sc2c(C(=O)O)c(=O)c3cc(F)c(N4CCNC(=O)C4)cc3n21 (stereo unspecified) |  |  |  |  |  |  |  |  |  | 
0.2 µg/mL (≈ 0.511 µM) | 0.39 µg/mL (≈ 0.996 µM) | 3.13 µg/mL (≈ 8 µM) | 1.56 µg/mL (≈ 3.99 µM) | 0.025 µg/mL (≈ 0.0639 µM) | 0.05 µg/mL (≈ 0.128 µM) | 0.025 µg/mL (≈ 0.0639 µM) | CC(C)N1CCN(c2cc3c(cc2F)c(=O)c(C(=O)O)c2n3C(C)S2)CC1 (stereo unspecified) |  |  |  |  |  |  |  |  |  | 
0.2 µg/mL (≈ 0.55 µM) | 0.39 µg/mL (≈ 1.07 µM) | 3.13 µg/mL (≈ 8.61 µM) | 3.13 µg/mL (≈ 8.61 µM) | 0.2 µg/mL (≈ 0.55 µM) | 0.1 µg/mL (≈ 0.275 µM) | 0.1 µg/mL (≈ 0.275 µM) | CC1Sc2c(C(=O)O)c(=O)c3cc(F)c(N4CCCNCC4)cc3n21 (stereo unspecified) |  |  |  |  |  |  |  |  |  | 
0.2 µg/mL (≈ 0.598 µM) | 0.78 µg/mL (≈ 2.33 µM) | 0.78 µg/mL (≈ 2.33 µM) | 0.39 µg/mL (≈ 1.17 µM) | 0.1 µg/mL (≈ 0.299 µM) | 0.05 µg/mL (≈ 0.15 µM) | 0.1 µg/mL (≈ 0.299 µM) | CC1Sc2c(C(=O)O)c(=O)c3cc(F)c(N4CCCC4)cc3n21 (stereo unspecified) |  |  |  |  |  |  |  |  |  | 
0.2 µg/mL (≈ 0.546 µM) | 0.39 µg/mL (≈ 1.06 µM) | 0.78 µg/mL (≈ 2.13 µM) | 0.39 µg/mL (≈ 1.06 µM) | 0.2 µg/mL (≈ 0.546 µM) | 0.025 µg/mL (≈ 0.0682 µM) | 0.1 µg/mL (≈ 0.273 µM) | CC1Sc2c(C(=O)O)c(=O)c3cc(F)c(N4CCSCC4)cc3n21 (stereo unspecified) |  |  |  |  |  |  |  |  |  | 
 |  |  |  |  |  |  | CC1Sc2c(C(=O)O)c(=O)c3cc(F)c(N4CCNCC4)cc3n21 (stereo in doubt; 29a) [ULIFLOXACIN] |  |  | 0.0125 µg/mL (≈ 0.0358 µM) | 0.05 µg/mL (≈ 0.143 µM) | 0.78 µg/mL (≈ 2.23 µM) | 0.2 µg/mL (≈ 0.572 µM) | 0.006 µg/mL (≈ 0.0172 µM) | 0.05 µg/mL (≈ 0.143 µM) | 0.006 µg/mL (≈ 0.0172 µM) | 
 |  |  |  |  |  |  | CC1Sc2c(C(=O)O)c(=O)c3cc(F)c(N4CCNCC4)cc3n21 (stereo in doubt; 29l) [ULIFLOXACIN] |  |  | 0.78 µg/mL (≈ 2.23 µM) | 3.13 µg/mL (≈ 8.96 µM) | 3.13 µg/mL (≈ 8.96 µM) | 1.56 µg/mL (≈ 4.46 µM) | 0.39 µg/mL (≈ 1.12 µM) | 0.2 µg/mL (≈ 0.572 µM) | 0.78 µg/mL (≈ 2.23 µM) | 
 |  |  |  |  |  |  | Cc1oc(=O)oc1CN1CCN(c2cc3c(cc2F)c(=O)c(C(=O)O)c2n3C(C)S2)CC1 (stereo unspecified) [PRULIFLOXACIN] | 0.35 mg/kg | 8.02 mg/kg |  |  |  |  |  |  |  | > 500 mg/kg

SMILES | MIC [1, 11] | MIC [2, 12] | MIC [3, 13] | MIC [4, 14] | MIC [5, 15] | MIC [6, 16] | MIC [7, 17] | ED50 [8] | ED50 [9] | MIC [1] | MIC [2] | MIC [3] | MIC [4] | MIC [5] | MIC [6] | MIC [7] | LD50 [10]
O=C(O)c1c2n(c3cc(N4CCNCC4)c(Cl)cc3c1=O)CS2 | 0.39 µg/mL (≈ 1.11 µM) | 0.2 µg/mL (≈ 0.568 µM) | 6.25 µg/mL (≈ 17.8 µM) | 6.25 µg/mL (≈ 17.8 µM) | 0.2 µg/mL (≈ 0.568 µM) | 0.2 µg/mL (≈ 0.568 µM) | 0.1 µg/mL (≈ 0.284 µM) |  |  |  |  |  |  |  |  |  | 
O=C(O)c1cn(C2CC2)c2cc(N3CCNCC3)c(F)cc2c1=O [CIPROFLOXACIN] | 0.0125 µg/mL (≈ 0.0377 µM) | 0.1 µg/mL (≈ 0.302 µM) | 1.56 µg/mL (≈ 4.71 µM) | 0.2 µg/mL (≈ 0.604 µM) | 0.006 µg/mL (≈ 0.0181 µM) | 0.1 µg/mL (≈ 0.302 µM) | 0.006 µg/mL (≈ 0.0181 µM) | 0.45 mg/kg | 9.01 mg/kg |  |  |  |  |  |  |  | 
CC1COc2c(N3CCN(C)CC3)c(F)cc3c(=O)c(C(=O)O)cn1c23 (stereo unspecified) [OFLOXACIN] | 0.1 µg/mL (≈ 0.277 µM) | 0.39 µg/mL (≈ 1.08 µM) | 3.13 µg/mL (≈ 8.66 µM) | 1.56 µg/mL (≈ 4.32 µM) | 0.025 µg/mL (≈ 0.0692 µM) | 0.39 µg/mL (≈ 1.08 µM) | 0.1 µg/mL (≈ 0.277 µM) | 0.55 mg/kg | 23 mg/kg |  |  |  |  |  |  |  | 
